Reference: ChEMBL document CHEMBL5303300, “EUbOPEN Chemogenomics Library - Multiplex” (2023)
Values joined by “and” are separate entries in the source; they are usually repeats but may differ in a detail not shown here. Equal values may be shown once.

Tested on: HEK-293T
Assay: Multiplex assay against HEK293T
Type: toxicity, cell-based
Details: human, number of replicates 2
How it was run: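 Live cells were stained at seeding with Hoechst33342, BioTracker Green Microtubule Cytoskeleton Dye, MitoTracker Red and Annexin V Alexa Fluor 680. Following compound addition, they were imaged on a CQ1 microscope at 37°C and 5% CO2 and gated by CellPathfinder machine learning into Hoechst high-intensity objects or normal cells, with normal cells split into healthy, pyknosed or fragmented nuclei and pyknosed cells into mitotic or apoptotic. Tubulin, mitochondrial-mass and membrane-permeability phenotypes are per cents of healthy-nucleus cells.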

[1] = 12 h, 1 µM, compound concentration 1 uM
[2] = 12 h, 10 µM, compound concentration 10 uM
[3] = 24 h, 1 µM, compound concentration 1 uM
[4] = 24 h, 10 µM, compound concentration 10 uM
[5] = 48 h, 1 µM, compound concentration 1 uM
[6] = 48 h, 10 µM, compound concentration 10 uM

CC(C)N1CCN(Cc2cnc(-c3cc(-c4cccc5[nH]ccc45)cc4[nH]ncc34)o2)CC1 [NEMIRALISIB]
Population Apoptotic (%) [1]: 45% and 59%
Population Fragmented Nuclei (%) [1]: 5% and 3%
Population Healthy Nuclei (%) [1]: 77% and 74%
Population Hoechst High Intensity Objects (%) [1]: 12% and 13%
Population Membrane Permeable-Phenotype (%) [1]: 4% and 2%
Population Mitochondria Different-Phenotype (%) [1]: 18% and 22%
Population Mitotic Cells (%) [1]: 54% and 40%
Population Normal (%) [1]: 87% and 86%
Population Pyknosed Nuclei (%) [1]: 16% and 21%
Population Tubulin-Different-Phenotype (%) [1]: 69% and 70%
Total Cell Count [1]: 748 and 665
Population Apoptotic (%) [2]: 62% and 64%
Population Fragmented Nuclei (%) [2]: 2% and 3%
Population Healthy Nuclei (%) [2]: 87% and 84%
Population Hoechst High Intensity Objects (%) [2]: 11% and 7%
Population Membrane Permeable-Phenotype (%) [2]: 5% and 3%
Population Mitochondria Different-Phenotype (%) [2]: 46% and 61%
Population Mitotic Cells (%) [2]: 37% and 35%
Population Normal (%) [2]: 88% and 92%
Population Pyknosed Nuclei (%) [2]: 9% and 12%
Population Tubulin-Different-Phenotype (%) [2]: 98%
Total Cell Count [2]: 425 and 404
Population Apoptotic (%) [3]: 52% and 61%
Population Fragmented Nuclei (%) [3]: 10% and 6%
Population Healthy Nuclei (%) [3]: 75% and 74%
Population Hoechst High Intensity Objects (%) [3]: 9% and 11%
Population Membrane Permeable-Phenotype (%) [3]: 2%
Population Mitochondria Different-Phenotype (%) [3]: 7% and 8%
Population Mitotic Cells (%) [3]: 47% and 38%
Population Normal (%) [3]: 90% and 88%
Population Pyknosed Nuclei (%) [3]: 13% and 19%
Population Tubulin-Different-Phenotype (%) [3]: 40% and 42%
Total Cell Count [3]: 1140 and 951
Population Apoptotic (%) [4]: 50% and 57%
Population Fragmented Nuclei (%) [4]: 3%
Population Healthy Nuclei (%) [4]: 85% and 78%
Population Hoechst High Intensity Objects (%) [4]: 18% and 14%
Population Membrane Permeable-Phenotype (%) [4]: 3%
Population Mitochondria Different-Phenotype (%) [4]: 39% and 57%
Population Mitotic Cells (%) [4]: 50% and 42%
Population Normal (%) [4]: 81% and 85%
Population Pyknosed Nuclei (%) [4]: 11% and 17%
Population Tubulin-Different-Phenotype (%) [4]: 94% and 96%
Total Cell Count [4]: 468 and 473
Population Apoptotic (%) [5]: 21% and 33%
Population Fragmented Nuclei (%) [5]: 17% and 10%
Population Healthy Nuclei (%) [5]: 78% and 84%
Population Hoechst High Intensity Objects (%) [5]: 10%
Population Membrane Permeable-Phenotype (%) [5]: 6% and 2%
Population Mitochondria Different-Phenotype (%) [5]: 0% and 1%
Population Mitotic Cells (%) [5]: 78% and 66%
Population Normal (%) [5]: 89%
Population Pyknosed Nuclei (%) [5]: 4%
Population Tubulin-Different-Phenotype (%) [5]: 19%
Total Cell Count [5]: 2776 and 2131
Population Apoptotic (%) [6]: 51% and 60%
Population Fragmented Nuclei (%) [6]: 8% and 7%
Population Healthy Nuclei (%) [6]: 84% and 85%
Population Hoechst High Intensity Objects (%) [6]: 11% and 15%
Population Membrane Permeable-Phenotype (%) [6]: 6% and 7%
Population Mitochondria Different-Phenotype (%) [6]: 28% and 18%
Population Mitotic Cells (%) [6]: 48% and 40%
Population Normal (%) [6]: 88% and 84%
Population Pyknosed Nuclei (%) [6]: 6% and 7%
Population Tubulin-Different-Phenotype (%) [6]: 86% and 80%
Total Cell Count [6]: 815 and 665

COc1ccc(F)c(F)c1C(=O)c1cnc(NC2CCN(S(C)(=O)=O)CC2)nc1N [RG-547]
Population Apoptotic (%) [1]: 71% and 70%
Population Fragmented Nuclei (%) [1]: 1% and 3%
Population Healthy Nuclei (%) [1]: 86% and 87%
Population Hoechst High Intensity Objects (%) [1]: 8%
Population Membrane Permeable-Phenotype (%) [1]: 4%
Population Mitochondria Different-Phenotype (%) [1]: 21% and 18%
Population Mitotic Cells (%) [1]: 28% and 29%
Population Normal (%) [1]: 91%
Population Pyknosed Nuclei (%) [1]: 11% and 8%
Population Tubulin-Different-Phenotype (%) [1]: 57% and 48%
Total Cell Count [1]: 469 and 554
Population Apoptotic (%) [2]: 62% and 82%
Population Fragmented Nuclei (%) [2]: 3% and 4%
Population Healthy Nuclei (%) [2]: 91% and 86%
Population Hoechst High Intensity Objects (%) [2]: 8% and 11%
Population Membrane Permeable-Phenotype (%) [2]: 2% and 1%
Population Mitochondria Different-Phenotype (%) [2]: 24% and 33%
Population Mitotic Cells (%) [2]: 37% and 17%
Population Normal (%) [2]: 91% and 88%
Population Pyknosed Nuclei (%) [2]: 5% and 8%
Population Tubulin-Different-Phenotype (%) [2]: 59% and 65%
Total Cell Count [2]: 491 and 448
Population Apoptotic (%) [3]: 86% and 67%
Population Fragmented Nuclei (%) [3]: 3% and 5%
Population Healthy Nuclei (%) [3]: 90% and 87%
Population Hoechst High Intensity Objects (%) [3]: 5% and 7%
Population Membrane Permeable-Phenotype (%) [3]: 5% and 3%
Population Mitochondria Different-Phenotype (%) [3]: 8% and 9%
Population Mitotic Cells (%) [3]: 13% and 32%
Population Normal (%) [3]: 94% and 92%
Population Pyknosed Nuclei (%) [3]: 5% and 7%
Population Tubulin-Different-Phenotype (%) [3]: 33% and 37%
Total Cell Count [3]: 670 and 592
Population Apoptotic (%) [4]: 63% and 66%
Population Fragmented Nuclei (%) [4]: 4% and 2%
Population Healthy Nuclei (%) [4]: 89% and 87%
Population Hoechst High Intensity Objects (%) [4]: 9% and 15%
Population Membrane Permeable-Phenotype (%) [4]: 0%
Population Mitochondria Different-Phenotype (%) [4]: 42% and 37%
Population Mitotic Cells (%) [4]: 36% and 33%
Population Normal (%) [4]: 90% and 84%
Population Pyknosed Nuclei (%) [4]: 6% and 9%
Population Tubulin-Different-Phenotype (%) [4]: 63% and 61%
Total Cell Count [4]: 395 and 403
Population Apoptotic (%) [5]: 61% and 72%
Population Fragmented Nuclei (%) [5]: 11%
Population Healthy Nuclei (%) [5]: 86%
Population Hoechst High Intensity Objects (%) [5]: 5%
Population Membrane Permeable-Phenotype (%) [5]: 1% and 2%
Population Mitochondria Different-Phenotype (%) [5]: 2% and 4%
Population Mitotic Cells (%) [5]: 38% and 27%
Population Normal (%) [5]: 94%
Population Pyknosed Nuclei (%) [5]: 1%
Population Tubulin-Different-Phenotype (%) [5]: 24% and 25%
Total Cell Count [5]: 841 and 644
Population Apoptotic (%) [6]: 73% and 80%
Population Fragmented Nuclei (%) [6]: 5%
Population Healthy Nuclei (%) [6]: 89% and 84%
Population Hoechst High Intensity Objects (%) [6]: 17% and 13%
Population Membrane Permeable-Phenotype (%) [6]: 0%
Population Mitochondria Different-Phenotype (%) [6]: 50% and 55%
Population Mitotic Cells (%) [6]: 26% and 20%
Population Normal (%) [6]: 82% and 86%
Population Pyknosed Nuclei (%) [6]: 5% and 10%
Population Tubulin-Different-Phenotype (%) [6]: 67% and 65%
Total Cell Count [6]: 329 and 336
